Consider 2 compounds from PMC2796117 (Bioorganic & medicinal chemistry letters, 2009).

One series concerns Shh-LIGHT2 cells. The experiment in a line: Cytotoxicity by Cell Titer Glo. Format: cell-based. The following applies: for Cytotoxicity: Shh-LIGHT2 cells, cytotoxic above the stated concentration; for cytotoxicity (in words): any concentration. The essentials: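 Cell Titer Glo luminescence in Shh-LIGHT2 Gli-reporter cells. Values are approximations read from concentration curves. Where compounds are cytotoxic, the Gli % ECmax is taken at the highest effective non-cytotoxic concentration.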

The test system of series [1] is Gli activity (Shh pathway) in Shh-LIGHT2 cell line. The experiment in a line: Shh-LIGHT2 Gli-luciferase reporter assay. It counts as cell-based. The following applies: for Gli repression / activity in Shh-LIGHT2 (in words): Shh-LIGHT2 cell line, concentrations ranging from 3.9 µM to 125 µM where stated. The essentials:
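Shh-LIGHT2 Gli-reporter cells stimulated with ShhN-conditioned DMEM containing 0.5% (v/v) calf serum, then exposed to test compound over a concentration series (3.9 to 125 µM where stated). Gli activity read by Bright Glo luciferase, and cytotoxicity by Cell Titer Glo. EC50 approximated from concentration curves. % ECmax is inhibition relative to cyclopamine's ECmax, or for cytotoxic compounds relative to the highest effective non-cytotoxic concentration.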

The next series deals with ShhN (Homo sapiens, UniProt Q15465). Description: Surface plasmon resonance. Format: binding. The method, boiled down:
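Purified Sonic Hedgehog N-terminal peptide (ShhN) probed by surface plasmon resonance with test compound in PBS containing 5% (v/v) DMSO. Sensorgrams background-subtracted against DMSO. Binding expressed as KD in µM, with off-rates compared from the binding curves.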
(In general: Surface plasmon resonance follows binding to a sensor surface in real time, without labels.)

Another series relates to Shh signaling. The following applies: cell lines, human primary keratinocytes, synthetic model of human skin; cited from earlier work.

Chain of ShhN (Q15465 24-197 limits assumed, species assumed): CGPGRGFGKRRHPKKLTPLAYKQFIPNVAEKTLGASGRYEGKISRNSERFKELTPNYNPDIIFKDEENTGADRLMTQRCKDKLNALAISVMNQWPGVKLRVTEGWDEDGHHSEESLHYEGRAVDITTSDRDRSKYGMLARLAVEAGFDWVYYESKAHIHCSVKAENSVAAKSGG

As for `O=C(C[C@H]1C/C=C/CCCC(=O)O[C@@H](c2ccccc2)CNC1=O)NCc1ccc(Cl)cc1` [(1, S, R) (3)], in the series on Shh-LIGHT2 cells, the Cytotoxicity entry is reported as “none” and the “cytotoxicity (in words)” value was “neither compound displayed differences in cytotoxicity at any concentration”. In series [1], the “Gli repression / activity in Shh-LIGHT2 (in words)” value is “Gli suppression was ablated”.
In the case of `O=C(C[C@@H]1C/C=C/CCC(=O)O[C@H](c2ccccc2)CNC1=O)NCc1ccc(Cl)cc1` [(0, R, S) (2), robotnikinin], the apparent off-rate result on ShhN (SPR, compared with the (2S, 6R) 13-membered homolog) is “significantly longer”. Moreover, the “Binding / affinity for ShhN by SPR (in words)” value at ShhN (purified ShhN, PBS buffer with 5% (v/v) DMSO) is listed as “bound purified ShhN in a stoichiometric manner”. Moreover, in the series on Shh-LIGHT2 cells, the Cytotoxicity entry was “none” and the “cytotoxicity (in words)” value is given as “neither compound displayed differences in cytotoxicity at any concentration”. Besides, the “Gli repression / activity in Shh-LIGHT2 (in words)” value in series [1] is listed as “strong concentration-dependent Gli repression”. In addition, the “% ECmax (footnote e)” value in series [1] (taken relative to mock treatment (reporter values comparable to 6µM cyclopamine), cytotoxic compounds: highest effective non-cytotoxic concentration) came to 91% ^e. Also, in the series on Shh signaling, the “effect on Shh signaling” value is given as “blocks Shh signaling”.
